Source: ChEMBL document CHEMBL1135477, “Antifungal agents. 10. New derivatives of 1-[(aryl)[4-aryl-1H-pyrrol-3-yl]methyl]-1H-imidazole, synthesis, anti-candida activity, and quantitative structure-analysis relationship studies” (J Med Chem, 2002)
In brackets after ≈: the same amount, converted by molar mass.

How the values were obtained:
Assay type in all cases: functional
[1] = molecular target: Lanosterol 14-alpha demethylase (Candida albicans (strain SC5314 / ATCC MYA-2876) (Yeast), UniProt P10613); assay: Anticandida activity- (MIC90 compound) / (MIC90 bifonazole)
Lanosterol 14-alpha demethylase, sequence (P10613 whole entry): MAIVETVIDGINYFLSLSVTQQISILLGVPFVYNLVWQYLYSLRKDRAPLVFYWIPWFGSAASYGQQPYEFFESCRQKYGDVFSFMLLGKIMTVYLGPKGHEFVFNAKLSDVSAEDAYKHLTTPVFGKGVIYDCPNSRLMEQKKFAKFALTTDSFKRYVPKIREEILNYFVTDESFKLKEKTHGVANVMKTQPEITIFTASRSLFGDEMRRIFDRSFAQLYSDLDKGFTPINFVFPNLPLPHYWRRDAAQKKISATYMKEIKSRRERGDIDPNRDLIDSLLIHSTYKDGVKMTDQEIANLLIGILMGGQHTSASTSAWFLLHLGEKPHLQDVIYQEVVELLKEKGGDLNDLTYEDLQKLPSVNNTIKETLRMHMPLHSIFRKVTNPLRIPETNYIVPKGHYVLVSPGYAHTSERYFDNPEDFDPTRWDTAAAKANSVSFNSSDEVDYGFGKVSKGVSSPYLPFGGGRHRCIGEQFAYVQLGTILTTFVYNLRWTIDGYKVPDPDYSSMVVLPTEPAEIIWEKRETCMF

Candida albicans [2] = assay: In vitro antifungal activity against 40 strains of Candida albicans at pH 5.8; (range is from 1 to 16)
Outline: (§1)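 Broth serial-dilution MIC against 40 clinical C. albicans isolates from hospitalized patients, grown in Sabouraud broth at pH 7.2 or 5.8. Cells were pre-grown 18 h at 37 °C, inoculated at 10³/mL, and read at 24 h, 37 °C. Doubling dilutions ran 0.25–256 μg/mL from a DMSO/water solution. MIC was the lowest concentration with no visible growth against a DMSO/water blank.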

Candida [3] = assay: Tested In vitro for antifungal activity against Candida species. at pH 7.2; (percent of resistant species at 256 ug/mL)
Outline: (§2)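 Broth serial-dilution test in Sabouraud broth at pH 7.2 or 5.8, against 3 fresh clinical non-albicans isolates (two C. glabrata, one C. krusei). Inocula were 10³/mL, pre-grown 18 h at 37 °C. Compound was twofold-diluted over 0.25–256 µg/mL and read at 24 h, 37 °C for visible growth.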

Candida albicans [4] = assay: In vitro antifungal activity against 40 strains of Candida albicans at pH 5.8; outline: as §1
Candida albicans [5] = assay: IIn vitro antifungal activity against 40 strains of Candida albicans at pH 5.8; (percent of resistant species at 256 ug/mL)
Outline: (§3)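 Broth serial-dilution test in Sabouraud broth at pH 7.2 or 5.8, against 40 fresh clinical C. albicans isolates from hospitalized patients. Inocula were 10³/mL, pre-grown 18 h at 37 °C in Sabouraud dextrose broth. Compound from a DMSO/water stock was twofold-diluted over 0.25–256 µg/mL. Visible growth was read at 24 h, 37 °C.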

Candida albicans [6] = assay: In vitro antifungal activity against 40 strains of Candida albicans at pH 7.2; (percent of resistant species at 256 ug/mL); outline: as §3
Candida albicans [7] = assay: In vitro antifungal activity against 40 strains of Candida albicans at pH 7.2; minimum inhibitory concentration (range is from 4 to 64); outline: as §1
Candida [8] = assay: Tested In vitro for antifungal activity against Candida species. at pH 7.2; (range is from 4 to 32)
Outline: (§4)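 Liquid serial-dilution MIC against 3 freshly isolated clinical Candida strains (two C. glabrata, one C. krusei) in Sabouraud broth at pH 7.2 or 5.8. Inoculum was 10³/mL after 18 h pre-culture at 37 °C, read at 24 h, 37 °C. Range was 0.25–256 μg/mL. Endpoint was no visible growth versus a DMSO/water blank.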

Candida [9] = assay: Tested in vitro for antifungal activity against Candida species. at pH 5.8 ( range is from 8 to 16); outline: as §4
Candida [10] = assay: Tested In vitro for antifungal activity against Candida species. at pH 7.2; outline: as §4
Candida [11] = assay: Tested in vitro for antifungal activity against Candida species. at pH 5.8; outline: as §4
Candida albicans [12] = assay: In vitro antifungal activity against 40 strains of Candida albicans at pH 7.2; outline: as §1
Candida [13] = assay: In vitro antifungal activity against 40 strains at pH 5.8,(percent of resistant species at 256 ug/mL); outline: as §3
Candida albicans [14] = assay: IIn vitro antifungal activity against 40 strains of Candida albicans at pH 7.2; minimum inhibitory concentration (range is from 0.5 to 16); outline: as §1
Candida albicans [15] = assay: In vitro antifungal activity against 40 strains of Candida albicans at pH 5.8; (range is from 0.25 to 32); outline: as §1
Candida [16] = assay: Tested in vitro for antifungal activity against Candida species. at pH 5.8 (percent of resistant species at 256 ug/mL); outline: as §2
Candida [17] = assay: Tested In vitro for antifungal activity against Candida species. at pH 7.2; (range is from 8 to 16); outline: as §4
Candida [18] = assay: Tested in vitro for antifungal activity against Candida species. at pH 5.8; (range is from 4 to 8); outline: as §4

SMILES	Ratio [1]	also measured
COc1ccc([C@H](Cc2ccc(Cl)cc2)n2ccnc2)cc1	4	–
COc1ccc([C@@H](Cc2ccc(Cl)cc2Cl)n2ccnc2)cc1	3.6	–
COc1ccc([C@H](Cc2cccc(-n3cccc3)c2)n2ccnc2)cc1	58	–
COc1ccc([C@H](Cc2ccccc2F)n2ccnc2)cc1	63	–
COc1ccc([C@H](Cc2ccccc2Cl)n2ccnc2)cc1	63	–
COc1ccc([C@H](Cc2ccc(Cl)cc2)n2cnnc2)cc1	63	–
COc1ccc([C@H](Cc2ccc(N)cc2)n2ccnc2)cc1	2.1	–
COc1ccc([C@H](Cc2ccc(F)cc2)n2ccnc2)cc1	16	–
Clc1ccc(-c2cn(Cc3ccc(Cl)cc3Cl)cc2[C@@H](c2ccccc2)n2ccnc2)cc1	40	–
Clc1ccc(Cn2cc(-c3ccccc3)c([C@@H](c3ccccc3)n3ccnc3)c2)c(Cl)c1	22	–
COc1ccc(-c2cn(Cc3ccc(Cl)cc3Cl)cc2[C@@H](c2ccccc2)n2ccnc2)cc1	41	–
Fc1ccc(-c2c[nH]cc2[C@@H](c2ccccc2)n2ccnc2)cc1	1	–
Clc1ccc(-c2c[nH]cc2[C@@H](c2ccccc2)n2ccnc2)cc1	0.46	–
Fc1ccc([C@@H](c2ccn(-c3ccc(F)cc3)c2)n2ccnc2)cc1	1	–
Cc1ccc([C@H](c2ccn(-c3ccc(Cl)cc3)c2)n2ccnc2)cc1	0.89	–
Fc1ccc(-n2ccc([C@@H](c3ccccc3)n3ccnc3)c2)cc1	4	–
Cc1ccc([C@H](c2ccn(-c3ccc(F)cc3)c2)n2ccnc2)cc1	1.9	–
Cn1cc(-c2ccc(F)cc2)c([C@@H](c2ccccc2)n2ccnc2)c1	4	–
Cc1ccc(-c2cn(Cc3ccc(Cl)cc3Cl)cc2[C@@H](c2ccccc2)n2ccnc2)cc1	42	–
Cn1cc(-c2ccccc2)c([C@H](c2ccccc2)n2ccnc2)c1	4	–
Cc1ccc(-c2cn(C)cc2[C@@H](c2ccccc2)n2ccnc2)cc1	3.8	–
COc1ccc([C@H](Cc2ccccc2-n2cccc2)n2ccnc2)cc1	7.2	–
COc1ccc(C[C@@H](c2ccc(OC)cc2)n2cnnc2)cc1	64	–
COc1ccc([C@H](Cc2ccccc2[N+](=O)[O-])n2ccnc2)cc1	123	–
COc1ccc([C@H](Cc2cccc(F)c2)n2ccnc2)cc1	66	–
Cn1cc(-c2ccc(Cl)cc2)c([C@@H](c2ccccc2)n2ccnc2)c1	0.9	–
Fc1ccc([C@H](c2ccn(-c3ccccc3)c2)n2ccnc2)cc1	2	–

SMILES	Ratio [1]	also measured
Fc1ccc(-n2ccc([C@H](c3ccc(Cl)cc3)n3ccnc3)c2)cc1	1.8	–
COc1ccc([C@H](Cc2cccc(Cl)c2)n2ccnc2)cc1	32	–
COc1ccc(C[C@@H](c2ccc(OC)cc2)n2ccnc2)cc1	8	–
COc1ccc([C@H](Cc2ccc([N+](=O)[O-])cc2)n2ccnc2)cc1	32	–
Clc1ccc(-n2ccc([C@@H](c3ccccc3)n3ccnc3)c2)cc1	0.5	–
Fc1ccc([C@@H](c2ccn(-c3ccc(Cl)cc3)c2)n2ccnc2)cc1	1.8	–
Clc1ccc([C@@H](c2ccn(-c3ccc(Cl)cc3)c2)n2ccnc2)cc1	3	–
Cc1ccc([C@H](c2ccn(-c3ccccc3)c2)n2ccnc2)cc1	1	–
c1ccc([C@H](c2ccn(-c3ccccc3)c2)n2ccnc2)cc1	4.1	–
Nc1ccc([C@@H](c2ccccc2)n2ccnc2)cc1	2.5	–
Clc1ccc([C@@H](c2ccc(-n3cccc3)cc2)n2ccnc2)cc1	0.5	–
Cc1ccc([C@H](c2ccc([N+](=O)[O-])cc2)n2ccnc2)cc1	0.5	–
O=[N+]([O-])c1ccc([C@@H](c2ccc(Cl)cc2)n2ccnc2)cc1	1	–
Cc1ccc([C@@H](c2ccc(NC(=O)c3ccc(Cl)cc3Cl)cc2)n2ccnc2)cc1	0.7	–
Cc1ccc([C@@H](c2ccc(-n3cccc3)cc2)n2ccnc2)cc1	0.13	–
O=[N+]([O-])c1ccc([C@@H](c2ccccc2)n2ccnc2)cc1	2.2	–
c1ccc([C@@H](c2ccc(-n3cccc3)cc2)n2ccnc2)cc1	0.25	–
CCC(c1ccc(Cl)cc1)[C@@H](c1ccc(OC)cc1)n1cncn1 (some centres not stated)	29	–
CC[C@@H](c1ccc(Cl)cc1)[C@@H](c1ccc(OC)cc1)n1cnnc1	63	–
COc1ccc([C@@H]([C@@H](Cc2ccc(Cl)cc2Cl)c2ccc(Cl)cc2)n2cncn2)cc1	62	–
CC[C@@H](c1ccc([N+](=O)[O-])cc1)[C@H](c1ccc(OC)cc1)n1ccnc1	7.3	–
COc1ccc([C@@H]([C@@H](Cc2ccc(Cl)cc2Cl)c2ccc(Cl)cc2)n2ccnc2)cc1	10.5	–
COc1ccc([C@H]([C@@H](Cc2ccc(Cl)cc2Cl)c2ccc(OC)cc2)n2ccnc2)cc1	21	–
FC(F)(F)c1ccc(-c2c[nH]cc2[C@@H](c2ccc(Cl)cc2Cl)n2ccnc2)cc1	–	Range (Candida albicans [2]): 16 µg/mL; Resistance (Candida [3]): 0%; MIC (Candida albicans [4]): 4.8 µg/mL (≈ 11 µM); MIC50 (Candida albicans [4]): 4 µg/mL (≈ 9.17 µM); MIC90 (Candida albicans [4]): 8 µg/mL (≈ 18.3 µM); Resistance (Candida albicans [5]): 0%; Resistance (Candida albicans [6]): 0%; Range (Candida albicans [7]): 64 µg/mL; Range (Candida [8]): 32 µg/mL; Range (Candida [9]): 16 µg/mL; MIC (Candida [10]): 17.3 µg/mL (≈ 39.7 µM); MIC50 (Candida [10]): 16 µg/mL (≈ 36.7 µM); MIC90 (Candida [10]): 32 µg/mL (≈ 73.4 µM); MIC (Candida [11]): 16 µg/mL (≈ 36.7 µM); MIC50 (Candida [11]): 16 µg/mL (≈ 36.7 µM); MIC90 (Candida [11]): 16 µg/mL (≈ 36.7 µM); MIC (Candida albicans [12]): 7.63 µg/mL (≈ 17.5 µM); MIC50 (Candida albicans [12]): 4 µg/mL (≈ 9.17 µM); MIC90 (Candida albicans [12]): 8 µg/mL (≈ 18.3 µM); Resistance (Candida [13]): 0%
CCn1cc(-c2ccc(Cl)cc2)c([C@H](c2ccc(Cl)cc2Cl)n2ccnc2)c1	2.9	Range (Candida albicans [14]): 16 µg/mL; Range (Candida albicans [15]): 32 µg/mL; Resistance (Candida [3]): 0%; Resistance (Candida [16]): 0%; MIC (Candida albicans [4]): 2.36 µg/mL (≈ 5.48 µM); MIC50 (Candida albicans [4]): 1 µg/mL (≈ 2.32 µM); MIC90 (Candida albicans [4]): 2 µg/mL (≈ 4.64 µM); Resistance (Candida albicans [5]): 0%; Resistance (Candida albicans [6]): 0%; Range (Candida [17]): 16 µg/mL; Range (Candida [18]): 8 µg/mL; MIC (Candida [10]): 13.3 µg/mL (≈ 30.9 µM); MIC50 (Candida [10]): 16 µg/mL (≈ 37.1 µM); MIC90 (Candida [10]): 16 µg/mL (≈ 37.1 µM); MIC (Candida [11]): 5.33 µg/mL (≈ 12.4 µM); MIC50 (Candida [11]): 4 µg/mL (≈ 9.29 µM); MIC90 (Candida [11]): 8 µg/mL (≈ 18.6 µM); MIC (Candida albicans [12]): 3.2 µg/mL (≈ 7.43 µM); MIC50 (Candida albicans [12]): 1 µg/mL (≈ 2.32 µM); MIC90 (Candida albicans [12]): 2 µg/mL (≈ 4.64 µM)
COc1ccc([C@H](Cc2ccccc2Cl)n2cncn2)cc1	32	–
